Measured values: ChEMBL document CHEMBL3826925, “Design, synthesis and biological evaluation of PSMA/hepsin-targeted heterobivalent ligands” (Eur J Med Chem, 2016)

What was measured:
Serine protease hepsin = Serine protease hepsin (Homo sapiens, UniProt P05981); assay: Inhibition of recombinant human hepsin using Boc-QAR-AMC as substrate preincubated for 30 mins followed by substrate addition by fluorescence assay
[1] = Drug uptake in human PC3-ML cells expressing PSMA at 10 to 1000 nM after 4 hrs by flow cytometry; type: ADME, cell-based; conditions: 1 µM
Tumour [2] = assay: Drug uptake in tumor of NOD/Shi-scid/IL-2Rgamma null mouse xenografted with human PC3-ML cells expressing PSMA/HPN at 1 nmol, iv measured 24 hrs post dosing by near infrared optical imaging analysis; type: ADME, organism-based, Neoplasm; conditions: in vivo
How it was run: (§1)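 Six-week-old male NSG mice received 1 million tumor cells subcutaneously in the upper flank. Two weeks later, 1 nmol of the Cy7-labelled ligand in 100 uL PBS was injected via tail vein. NIR fluorescence images were taken 24 hr post injection with a small-animal imaging system.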

Tumour [3] = assay: Drug uptake in tumor of NOD/Shi-scid/IL-2Rgamma null mouse xenografted with human PC3-ML cells expressing PSMA at 1 nmol, iv measured 24 hrs post dosing by near infrared optical imaging analysis; type: ADME, organism-based, Neoplasm; conditions: in vivo; how it was run: as §1
[4] = Drug uptake in human PC3-ML cells expressing hepsin/PSMA at 100 to 1000 nM after 4 hrs by flow cytometry; type: ADME, cell-based; conditions: 1 µM
How it was run: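 Cells seeded at 5 × 10^5 per well and grown 48 h to full adhesion. Medium then replaced with compound in RPMI 1640 with 10% FBS for 4 h (methods state final concentration 10 µg/mL). Cells washed twice with cold PBS, fixed in 4% paraformaldehyde for 10 min, and uptake read by flow cytometry.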

[5] = target: Glutamate carboxypeptidase 2 (Homo sapiens, UniProt Q04609); assay: Inhibition of PSMA (unknown origin) assessed as reduction in glutamate formation using NAAG as substrate preincubated for 30 mins followed by substrate addition by Amplex red assay
Glutamate carboxypeptidase 2, sequence (Q04609 whole entry): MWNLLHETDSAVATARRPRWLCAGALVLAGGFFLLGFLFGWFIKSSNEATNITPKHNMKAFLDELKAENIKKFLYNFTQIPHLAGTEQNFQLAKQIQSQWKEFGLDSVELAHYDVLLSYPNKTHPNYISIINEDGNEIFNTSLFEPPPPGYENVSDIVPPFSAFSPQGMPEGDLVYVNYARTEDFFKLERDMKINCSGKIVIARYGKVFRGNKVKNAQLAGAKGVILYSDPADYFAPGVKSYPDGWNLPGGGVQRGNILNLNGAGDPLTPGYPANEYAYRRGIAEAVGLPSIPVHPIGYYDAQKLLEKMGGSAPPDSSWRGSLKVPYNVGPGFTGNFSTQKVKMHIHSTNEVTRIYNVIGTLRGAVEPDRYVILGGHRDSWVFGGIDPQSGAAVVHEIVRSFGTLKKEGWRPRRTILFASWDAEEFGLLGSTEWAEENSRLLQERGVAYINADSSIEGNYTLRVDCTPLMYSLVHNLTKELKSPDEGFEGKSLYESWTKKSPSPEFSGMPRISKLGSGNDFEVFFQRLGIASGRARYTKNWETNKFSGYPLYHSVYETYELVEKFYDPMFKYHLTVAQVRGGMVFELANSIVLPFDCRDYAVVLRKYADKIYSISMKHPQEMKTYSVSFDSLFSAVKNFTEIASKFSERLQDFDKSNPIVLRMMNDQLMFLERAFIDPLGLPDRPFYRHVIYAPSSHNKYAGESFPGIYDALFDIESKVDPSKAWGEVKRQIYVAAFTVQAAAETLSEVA

Serine protease hepsin, sequence (P05981 1-162 limits assumed): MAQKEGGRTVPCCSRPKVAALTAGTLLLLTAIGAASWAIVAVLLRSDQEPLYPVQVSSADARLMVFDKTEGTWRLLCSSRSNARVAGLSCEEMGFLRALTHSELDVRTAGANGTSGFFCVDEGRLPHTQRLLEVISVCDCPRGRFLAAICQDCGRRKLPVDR
Serine protease hepsin, sequence (P05981 163-417 limits assumed): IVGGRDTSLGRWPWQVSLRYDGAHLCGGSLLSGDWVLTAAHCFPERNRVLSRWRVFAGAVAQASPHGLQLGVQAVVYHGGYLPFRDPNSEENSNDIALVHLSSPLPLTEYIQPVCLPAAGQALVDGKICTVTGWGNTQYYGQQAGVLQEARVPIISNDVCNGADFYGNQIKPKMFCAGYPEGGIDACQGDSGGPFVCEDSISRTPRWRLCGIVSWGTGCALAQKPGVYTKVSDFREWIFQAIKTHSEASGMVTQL

Row | IC50 (Serine protease hepsin) | SMILES | further results
1 | 5.9 µM | N=C(N)c1ccc2[nH]c(-c3cc(-c4ccc(F)cc4)ccc3O)cc2c1 | –
2 | 44 µM | N=C(N)c1ccc2[nH]c(-c3ccccc3O)cc2c1 | –
3 | 23 µM | N=C(N)c1ccc2[nH]c(-c3cc(-c4ccc(Cl)cc4)ccc3O)cc2c1 | –
4 | 7.3 µM | COc1ccc(-c2ccc(O)c(-c3cc4cc(C(=N)N)ccc4[nH]3)c2)cc1 | –
5 | 8.9 µM | N=C(N)c1ccc2[nH]c(-c3cc(-c4ccccc4)ccc3O)cc2c1 | –
6 | 14 µM | N=C(N)c1ccc2[nH]c(-c3cc(-c4ccc(C(F)(F)F)cc4)ccc3O)cc2c1 | –
7 | – | CN1/C(=C/C=C2C=C(/C=C/C3=[N+](CCCCCC(=O)NCCCC[C@H](NC(=O)CCCCCCC(=O)NCCCCC(NC(=O)N[C@@H](CCC(=O)O)C(=O)O)C(=O)O)C(=O)NCc4ccc(-c5ccc(O)c(-c6cc7cc(C(=N)N)ccc7[nH]6)c5)cc4)c4ccc(S(=O)(=O)O)cc4C3(C)C)CCC/2)C(C)(C)c2cc(S(=O)(=O)O)ccc21 (stereo partly specified) | Drug uptake [1]: Active; Drug uptake (Tumour [2]): Active; Drug uptake (Tumour [3]): Not Active; Drug uptake [4]: Active
8 | 9.3 µM | N=C(N)c1ccc2[nH]c(-c3cc(-c4ccc(CN)cc4)ccc3O)cc2c1 | –
9 | 70 µM | N=C(N)c1ccc2[nH]c(-c3cc(-c4cccs4)ccc3O)cc2c1 | –
10 | – | CC(=O)NC(=N)c1ccc2[nH]c(-c3cc(-c4ccc(CNC(=O)[C@H](CCCCNC(=O)CCCCC[N+]5=C(/C=C/C6=CC(=C/C=C7/N(C)c8ccc(S(=O)(=O)O)cc8C7(C)C)/CCC6)C(C)(C)c6cc(S(=O)(=O)O)ccc65)NC(=O)CCCCCCC(=O)NCCCCC(NC(=O)N[C@@H](CCC(=O)O)C(=O)O)C(=O)O)cc4)ccc3O)cc2c1 (stereo partly specified) | Drug uptake [1]: Active; IC50 [5]: 0.025 µM; Drug uptake [4]: Active
11 | 11 µM | CC(C)(C)OC(=O)NCc1ccc(-c2ccc(O)c(-c3cc4cc(C(=N)N)ccc4[nH]3)c2)cc1 | –
